Experimental data: ChEMBL document CHEMBL5344476, “Development of Hsp90 C-terminal inhibitors with noviomimetics that manifest anti-proliferative activities” (RSC Med Chem, 2024)
Activity calls are given as the source filed them. The rule behind the calls is not given here.

How the values were obtained:
PC-3 = test: Antiproliferative activity against human PC-3 cells assessed as inhibition of cell growth incubated for 72 hrs by MTS assay; type: functional, cell-based; settings: PC-3, 72 h
Summary of the method: (§1)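 Cells were grown at 37°C under 5% CO₂: PC3 in RPMI-1640, MDA-MB-231 in DMEM, and SKBr3 in McCoy's. They were seeded at 2000 cells/well and left for 24 h, then exposed for 72 h to varying concentrations or vehicle (0.5% DMSO final). Viability was read by MTS/PES absorbance at 490 nm relative to control. IC50 came from concentration-response curves; values are means ± SD of two independent experiments.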

MDA-MB-231 = test: Antiproliferative activity against human MDA-MB-231 cells assessed as inhibition of cell growth incubated for 72 hrs by MTS assay; type: functional, cell-based; settings: MDA-MB-231, 72 h; summary of the method: as §1
SK-BR-3 [1] = test: Antiproliferative activity against human SK-BR-3 cells assessed as inhibition of cell growth incubated for 72 hrs by MTS assay; type: functional, cell-based; settings: SK-BR-3, 72 h; summary of the method: as §1
SK-BR-3 [2] = test: Antiproliferative activity against human SK-BR-3 cells; type: functional, cell-based
Summary of the method: as §1, with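 “They” for “Cells were grown at 37°C under 5% CO₂: PC3 in RPMI-1640, MDA-MB-231 in DMEM, and SKBr3 in McCoy's. They”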

[3] = target: T1, Heat shock protein HSP90 (Homo sapiens) (UniProt P07900+P08238); test: Inhibition of C-terminal HSP90 in human SK-BR-3 cells assessed as HER-2 degradation incubated for 24 hrs by Western blot analysis; type: cell-based; settings: dose 0.1-10 µM
Summary of the method: (§2)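 SKBr3 cells were seeded at 700,000/well and grown to ~80% confluency. They were treated for 24 h with compound or vehicle (1% DMSO), then lysed in Triton/SDS buffer with protease and phosphatase inhibitors. Protein (20 ug, BCA-normalized) was run on 10% SDS-PAGE and transferred to PVDF. Blots were probed overnight at 4°C with 1:1000 anti-HER2, Hsp70, Hsp90, Akt, CDK6 or β-actin, then detected by HRP secondary and ECL.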

[4] = target: T1, Heat shock protein HSP90 (Homo sapiens); test: Inhibition of C-terminal HSP90 in human SK-BR-3 cells assessed as reduction in HSR induction with constant Hsp70 level at 0.1 to 10 uM incubated for 24 hrs by Western blot analysis; type: cell-based; settings: dose 0.1-10 µM; summary of the method: as §2
SK-BR-3 [5] = test: Effect on HSP90 independent beta-actin protein level in human SK-BR-3 cells at 0.1 to 10 uM incubated for 24 hrs by Western blot analysis; type: functional, cell-based; settings: dose 0.1-10 µM; summary of the method: as §2
[6] = target: T1, Heat shock protein HSP90 (Homo sapiens); test: Inhibition of C-terminal HSP90 in human SK-BR-3 cells at 0.1 to 10 uM incubated for 24 hrs by Western blot analysis; settings: dose 0.1-10 µM

SMILES | IC50 (PC-3) [µM] | IC50 (MDA-MB-231) [µM] | IC50 (SK-BR-3 [1]) [µM] | IC50 (SK-BR-3 [2]) [µM] | inhibition [3] | inhibition [4] | Activity (SK-BR-3 [5]) | inhibition [6]
COC(=O)C1CCC(Oc2ccc(CCNC(=O)c3ccc(OC)c(-c4cccc(OC)c4)c3)c(-c3cccc(F)c3)c2)CC1 (stereo unspecified) | > 50 | > 50 | > 50 | – | – | – | – | –
COc1cccc(-c2cc(C(=O)NCCc3ccc(OC4CCC(C(=O)Oc5ccccc5)CC4)cc3-c3cccc(F)c3)ccc2OC)c1 (stereo unspecified) | > 50 | > 50 | > 50 | – | – | – | – | –
COc1cccc(-c2cc(C(=O)NCCc3ccc(OCCCB4OC(C)(C)C(C)(C)O4)cc3-c3cccc(F)c3)ccc2OC)c1 | 8.07 | 35.1 | 15.3 | – | – | – | – | –
COc1cccc(-c2cc(C(=O)NCCc3ccc(OC4CCC(SCc5ccccc5)CC4)cc3-c3cccc(F)c3)ccc2OC)c1 (stereo unspecified) | > 50 | > 50 | > 50 | – | – | – | – | –
CNC(=O)C1CCC(Oc2ccc(CCNC(=O)c3ccc(OC)c(-c4cccc(OC)c4)c3)c(-c3cccc(F)c3)c2)CC1 (stereo unspecified) | > 50 | > 50 | > 50 | – | – | – | – | –
CC(C)=CCc1cc(C(=O)NCCc2ccc(OC3CCC(Cc4ccccc4)CC3)cc2-c2cccc(F)c2)ccc1O (stereo unspecified) | > 50 | > 50 | > 50 | – | – | – | – | –
CC(C)=CCc1cc(C(=O)NCCc2ccc(OC3CCC(CCc4ccccc4)CC3)cc2-c2cccc(F)c2)ccc1O (stereo unspecified) | > 50 | > 50 | > 50 | – | – | – | – | –
CC(C)=CCc1cc(C(=O)NCCc2ccc(OC3CCC(SCc4ccccc4)CC3)cc2-c2cccc(F)c2)ccc1O (stereo unspecified) | > 50 | > 50 | > 50 | – | – | – | – | –
COc1cccc(-c2cc(C(=O)NCCc3ccc(OC4CCC(OCc5ccccc5)CC4)cc3-c3cccc(F)c3)ccc2OC)c1 (stereo unspecified) | > 50 | > 50 | > 50 | – | – | – | – | –
COc1cccc(-c2cc(C(=O)NCCc3ccc(OCCCB(O)O)cc3-c3cccc(F)c3)ccc2OC)c1 | 13.3 | 36.6 | 21.6 | – | – | – | – | –
COc1cccc(-c2cc(C(=O)NCCc3ccc(OC4CCC(COc5ccccc5)CC4)cc3-c3cccc(F)c3)ccc2OC)c1 (stereo unspecified) | > 50 | > 50 | > 50 | – | – | – | – | –
COc1cccc(-c2cc(C(=O)NCCc3ccc(OC4CCC(Cc5ccccc5)CC4)cc3-c3cccc(F)c3)ccc2OC)c1 (stereo unspecified) | > 50 | > 50 | > 50 | – | – | – | – | –
COc1cccc(-c2cc(C(=O)NCCc3ccc(OC4CCN(C)CC4)cc3-c3cccc(F)c3)ccc2OC)c1 | 6.6 | 4.87 | 3.46 | – | – | – | – | –
CC(=O)NCCc1ccc(OC2CCC(OCc3ccccc3)CC2)cc1-c1cccc(F)c1 (stereo unspecified) | – | – | – | > 50 | – | – | – | –
COc1cccc(-c2cc(C(=O)NCCc3ccc(OC4CCC(CCc5ccccc5)CC4)cc3-c3cccc(F)c3)ccc2OC)c1 (stereo unspecified) | > 50 | > 50 | > 50 | – | – | – | – | –
COc1cccc(-c2cc(C(=O)NCCc3ccc(OC4CCC(CSc5ccccc5)CC4)cc3-c3cccc(F)c3)ccc2OC)c1 (stereo unspecified) | > 50 | > 50 | > 50 | – | – | – | – | –
CCCC1CCC(Oc2ccc(CCNC(=O)c3ccc(OC)c(-c4cccc(OC)c4)c3)c(-c3cccc(F)c3)c2)CC1 (stereo unspecified) | > 50 | > 50 | > 50 | – | – | – | – | –
CCCN1CCC(Oc2ccc(CCNC(=O)c3ccc(OC)c(-c4cccc(OC)c4)c3)c(-c3cccc(F)c3)c2)CC1 | 11 | 6.37 | 0.56 | – | – | – | – | –
COc1cccc(-c2cc(C(=O)NCCc3ccc(OC4CCC(C(F)(F)Oc5ccccc5)CC4)cc3-c3cccc(F)c3)ccc2OC)c1 (stereo unspecified) | > 50 | > 50 | > 50 | – | – | – | – | –
COc1cccc(-c2cc(C(=O)NCCc3ccc(OC4CCC(CNc5ccccc5)CC4)cc3-c3cccc(F)c3)ccc2OC)c1 (stereo unspecified) | > 50 | > 50 | > 50 | – | – | – | – | –
COc1cccc(-c2cc(C(=O)NCCc3ccc(OC4CCN(Cc5ccccc5)CC4)cc3-c3cccc(F)c3)ccc2OC)c1 | > 50 | > 50 | > 50 | – | – | – | – | –
COc1cccc(-c2cc(C(=O)NCCc3ccc(OC4CCC(C(=O)Nc5ccccc5)CC4)cc3-c3cccc(F)c3)ccc2OC)c1 (stereo unspecified) | > 50 | > 50 | > 50 | – | – | – | – | –
C=CCN1CCC(Oc2ccc(CCNC(=O)c3ccc(OC)c(-c4cccc(OC)c4)c3)c(-c3cccc(F)c3)c2)CC1 | 12.7 | 7.35 | 6.43 | – | – | – | – | –
CCN1CCC(Oc2ccc(CCNC(=O)c3ccc(OC)c(-c4cccc(OC)c4)c3)c(-c3cccc(F)c3)c2)CC1 | 13.5 | 8.46 | 6.6 | – | – | – | – | –
COc1cccc(-c2cc(C(=O)NCCc3ccc(OC4CCCCC4)cc3-c3cccc(F)c3)ccc2OC)c1 | > 50 | > 50 | > 50 | – | – | – | – | –
COc1cccc(-c2cc(C(=O)NCCc3ccc(OC4CCNCC4)cc3-c3cccc(F)c3)ccc2OC)c1 | 3.08 | 3.29 | 0.9 | – | Dose-Dependent Effect | Active | inactive | Active
COc1cccc(-c2cc(C(=O)NCCc3ccc(OC4CCN(C(C)C)CC4)cc3-c3cccc(F)c3)ccc2OC)c1 | 13.6 | 9.35 | 6.61 | – | – | – | – | –
COc1cccc(-c2cc(C(=O)NCCc3ccc(OC4CCOCC4)cc3-c3cccc(F)c3)ccc2OC)c1 | > 50 | > 50 | > 50 | – | – | – | – | –
